Measurements reported in ChEMBL document CHEMBL4513216, “Probing the Open Global Health Chemical Diversity Library for Multistage-Active Starting Points for Next-Generation Antimalarials” (ACS Infect Dis, 2020).

Assay: Toxicity liver stage against HepG2, at 10uM
Type: cell-based
Design: test concentration 10 uM, cell line HepG2-A16-CD81EGFP
Conditions: human, HepG2-A16-CD81EGFP cells; read-out: INHIBITION
Summary of the method: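 Uninfected HepG2-A16-CD81EGFP cells, 3 × 10^3 per well, 1536-well, plated on prespotted compound at 10 μM final, parasite-free screening media added to match infected plates; puromycin 10 μM positive, DMSO 0.5% negative; run in parallel with 48 h PbLuc assay at 37 °C, 5% CO2; viability by CellTiter-Glo luminescence, normalized to controls.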

Compared with CC(C)Cc1cc(C(=O)O)nc2[nH]c(=O)[nH]c(=O)c12, CC(C)c1noc(CCC(=O)Nc2cc(C(F)(F)F)c[nH]c2=O)n1 is higher in cytotoxicity at 10 µM: -0.508% for the first, -0.387% for the second.

First: O=C(Nc1cccnc1-n1cc(Cl)cn1)C1CC1
Second: Cc1ncccc1NC(=O)[C@@H]1CCO[C@@H]2CCN(c3ccccc3)C[C@@H]21
The cytotoxicity at 10 µM of the first is lower: -42.7% for the first, 6.7% for the second.

Compared with Cc1cc(C)nc(NCCC(=O)NCCn2ccc3ccccc32)n1, CN(C)C(CNC(=O)NCCc1cccc(O)c1)c1ccco1 (centres undefined) is higher in cytotoxicity at 10 µM: -34.2% for the first, -4.36% for the second.

Compared with CCS(=O)(=O)N1CC(c2nc(-c3ccncc3)no2)C1, CS(=O)(=O)NCC(=O)N1CCCC1c1noc(C2CC2)n1 (centres undefined) is higher in cytotoxicity at 10 µM: -5.86% for the first, 14.2% for the second.

Going from O=C(CN1C(=O)CCC1=O)NCCc1nc(C2CC2)cc(C(F)(F)F)n1 to CC(C)c1nnc2n1CCN(C(=O)c1cccc(C(F)(F)F)c1)C2, the cytotoxicity at 10 µM rises from -2.02% to 4.09%.

Compared with CC(C)CNC(=O)N1C[C@H]2CC[C@@]3(N=C(c4ccccc4)NC3=O)[C@H]2C1, CC(=O)N[C@@H]1CN(S(=O)(=O)Cc2ccccc2)C[C@H]1C(C)C is higher in cytotoxicity at 10 µM: -5.82% for the first, -5.61% for the second.

First: Cn1cc(CN2CCC3(CC2)CCN(Cc2ccccn2)CC3)cn1
Second: O=C(N1CCCC1)N1CCC2(CC1)COCCN(Cc1cccnc1)C2
The cytotoxicity at 10 µM of the first is higher: 9.84% for the first, -77.3% for the second.

Going from COCCC(=O)N1C[C@@H]2COC[C@]2(COCc2cccnc2)C1 to Cc1ccn(CCC(=O)N2CCCC(Cc3cccnc3)C2)n1 (centres undefined), the cytotoxicity at 10 µM falls from -4.23% to -4.47%.

First: CN1CCN(c2ncc3c(=O)n(Cc4ccco4)ccc3n2)CC1
Second: CN1CCCN(c2nccc(-c3cc(C(=O)O)ccn3)n2)CC1
The cytotoxicity at 10 µM of the first is lower: -15.1% for the first, 13.1% for the second.

Compared with Cc1noc(C)c1CC(=O)N1CC[C@@](C)(O)[C@H](Oc2ccccc2)C1, O=C(c1cnccn1)N1CCC2(CC1)CC(Oc1ccccc1)CO2 (centres undefined) is higher in cytotoxicity at 10 µM: 0.935% for the first, 2.74% for the second.

Compared with COc1ccc2c(c1)C(=O)NC1(CC2)CCN(Cc2ccccc2)C1 (centres undefined), CO[C@H]1CCN(Cc2ccoc2)C[C@@H]1Cc1ccccc1 is lower in cytotoxicity at 10 µM: 0.585% for the first, -11.9% for the second.

Going from CC(C)Nc1cccc(CC2CCN(S(C)(=O)=O)CC2)n1 to Cc1cnc(CCNc2cccc(CC3CCCNC3)n2)s1 (centres undefined), the cytotoxicity at 10 µM rises from -22.3% to -3.02%.

Going from CNc1cc(C2CN(Cc3csc(C)n3)CCO2)nc(C)n1 (centres undefined) to Cc1nc(NCc2ccc(F)cc2)cc(C2CCCN2)n1 (centres undefined), the cytotoxicity at 10 µM falls from -1.6% to -3.27%.

Compared with Cc1nccc(C2CCCCN2Cc2ccc(F)cc2)n1 (centres undefined), CC(=O)N(c1ccc(C)cc1)c1nc(CN2CCCCC2C)cs1 (centres undefined) is higher in cytotoxicity at 10 µM: -6.06% for the first, -5.65% for the second.

Going from CC(C)NC(=O)C1(Cc2ccccc2-c2cccs2)CCNC1 (centres undefined) to CCOc1ccccc1CCn1cc2[nH]cccc-2c1=O, the cytotoxicity at 10 µM rises from -42% to 13.6%.

First: COc1cccc(CN2CC[C@H](NC(C)=O)[C@@H](O)CC2)c1F
Second: C[C@]1(O)CN(CC(=O)N2CCCC2)CC[C@@H]1Oc1cccc(F)c1
The cytotoxicity at 10 µM of the first is higher: -8.63% for the first, -19.1% for the second.

First: O=C(c1ccncc1)N1CCCC1c1nc(O)cc(-c2ccccn2)n1 (centres undefined)
Second: Cc1cc(C2CCC2)nc(N(C)Cc2cc(-c3ccccn3)no2)n1
The cytotoxicity at 10 µM of the first is lower: -9.08% for the first, 21.2% for the second.

First: COc1ncc(CN2CCOC(C)(C(=O)N3CCOCC3)C2)cn1 (centres undefined)
Second: COc1ncc(CN2C[C@@H]3CC[C@@](O)(c4ccc(C)cn4)[C@@H]3C2)cn1
The cytotoxicity at 10 µM of the first is higher: -9.49% for the first, -10.3% for the second.

Going from CNc1cccc(C2CCCN(C(=O)c3coc(C)n3)C2)n1 (centres undefined) to CSc1ccc(Cl)c(C(=O)N2CCCC(CNS(C)(=O)=O)C2)c1 (centres undefined), the cytotoxicity at 10 µM rises from -11.7% to -5.92%.

First: COc1ccc(C(C)NCc2cscn2)cc1Cn1cccn1 (centres undefined)
Second: COc1ccc(CNc2cccnc2-n2cccn2)c(OC)c1OC
The cytotoxicity at 10 µM of the first is lower: 3.01% for the first, 5.69% for the second.

Going from CCN(CCNS(=O)(=O)N1CCOCC1)C(=O)OC(C)(C)C to CCCS(=O)(=O)N1CCC(NC(=O)c2cc(C)c(CC)s2)CC1, the cytotoxicity at 10 µM falls from 19.9% to 18.4%.

Compared with CN(CCOCC1CC1)C(=O)Nc1ccc([S+](C)[O-])c(F)c1 (centres undefined), Cc1cc(CN2CCN(CC3CC3)[C@@H]3CS(=O)(=O)C[C@@H]32)ccc1F is higher in cytotoxicity at 10 µM: -1.7% for the first, -1.37% for the second.

Compared with NS(=O)(=O)CCCNC(=O)c1cnc(-c2ccsc2)s1, CCC(C)N(Cc1cnc(NCC(=O)O)nc1)Cc1ccsc1 (centres undefined) is higher in cytotoxicity at 10 µM: -9.59% for the first, 0.866% for the second.

First: COC(=O)c1cccc(CNC(=O)NCCC(F)(F)F)c1
Second: CN(C)C(=O)c1cccc(CN2CCOC(Cn3cncn3)C2)c1 (centres undefined)
The cytotoxicity at 10 µM of the first is higher: -0.247% for the first, -3.75% for the second.

Going from N#Cc1ccc(NCC(=O)Nc2ccn(Cc3cccnc3)n2)cc1 to CN1CC(C(=O)NCc2ccc(OCc3cccnc3)cc2)CC1=O (centres undefined), the cytotoxicity at 10 µM rises from -11.2% to 17.7%.

First: COCCN(Cc1cccc(C#N)c1)Cc1nc(C)no1
Second: CCc1ccc(CN(C)c2cc(COC)nc3ccnn23)cc1
The cytotoxicity at 10 µM of the first is lower: 1.18% for the first, 3.52% for the second.

Going from N#Cc1cc(N2CCC(CS(N)(=O)=O)CC2)c2ccccc2n1 to Cc1cc(N2CCC(c3ncc[nH]3)CC2)c2ccccc2n1, the cytotoxicity at 10 µM rises from -11.4% to -9.74%.

Going from CC(c1cccnc1)N1CCN(CCCC#N)CC1 (centres undefined) to O=C(c1cccnc1)N1CCc2ncnc(N3CCOCC3)c2CC1, the cytotoxicity at 10 µM falls from 10.3% to -79.3%.

First: CN(C(=O)CCNC(=O)C1COc2ccccc21)c1ccccc1 (centres undefined)
Second: CCN1CCC2(CC1)CC(NC(=O)c1csnn1)c1ccccc1O2 (centres undefined)
The cytotoxicity at 10 µM of the first is higher: -7.53% for the first, -116% for the second.

Going from Cc1nccc(CNS(=O)(=O)N(C)Cc2ccc(Cl)cc2)n1 to Cc1nc2cc(=O)[nH]n2c(C)c1CC(=O)NCc1ccc(C#N)cc1, the cytotoxicity at 10 µM falls from 29.5% to -3.34%.

Compared with COC1CCN(CCNc2ncc(Br)cc2C)CC1, CC(C)c1cc(CN2CCC(N)CC2)on1 is higher in cytotoxicity at 10 µM: -13.9% for the first, -10.7% for the second.

First: Cc1cccc(N2CCOCC3(C2)CN(c2cccnc2)C(=O)CO3)n1 (centres undefined)
Second: Cc1cnccc1CN1Cc2ccccc2OC2(CCC(CO)CC2)C1 (centres undefined)
The cytotoxicity at 10 µM of the first is higher: -4.96% for the first, -8.83% for the second.

Going from O=C(c1ccc2[nH]ccc2c1)N1CCn2cc(CN3CCCC3)nc2C1 to CCOC(=O)C1(Cc2cccc(OC)c2)CCCN(Cc2ncc[nH]2)C1 (centres undefined), the cytotoxicity at 10 µM rises from -78.2% to 3.86%.

Going from CC(=O)N1CCCC2(C1)CN(C(=O)Cc1ccccc1)CCO2 (centres undefined) to CN1CC(=O)N(c2ccccc2)CC12CCN(CCO)C2 (centres undefined), the cytotoxicity at 10 µM rises from -83.9% to 3.16%.

Compared with Nc1nccc(-c2c[nH]nc2C2CCCCC2)n1, COc1ccccc1OCCc1cc(C2CCNC2)n[nH]1 (centres undefined) is lower in cytotoxicity at 10 µM: 36.5% for the first, -17.1% for the second.

Going from c1ccc2c(c1)CC(N1CCCC(NCc3cccc4nonc34)C1)C2 (centres undefined) to Cc1ccccc1CSc1nc(N)cc(N2CCCC(C(N)=O)C2)n1 (centres undefined), the cytotoxicity at 10 µM falls from -1.98% to -2.32%.

Compared with O=C(N1CC(c2cccnc2)C1)C1(c2ccc(F)cc2)CCOCC1, CNC(=O)NCC1CCC2(CCN(C(=O)c3cccnc3)CC2)CO1 (centres undefined) is lower in cytotoxicity at 10 µM: -14.5% for the first, -94.9% for the second.

Compared with CCOc1ccccc1C(C(=O)O)N(C)CC1CCOCC1 (centres undefined), CN(Cc1noc2c1CCCC2)C(=O)Cn1c(=O)cnc2ccccc21 is lower in cytotoxicity at 10 µM: -4.36% for the first, -38.9% for the second.

Going from CC(=O)N1CCc2c(nc(N(C)C)nc2N(C)CC2CCCO2)C1 (centres undefined) to Cc1noc(C)c1C(=O)N(Cc1ccsc1)CC1CCCO1 (centres undefined), the cytotoxicity at 10 µM rises from 1.9% to 3.91%.

Going from CSCC(=O)N1CCCC(CO)(CC2CC2)C1 (centres undefined) to CCc1n[nH]c(C(=O)N2CCC3(CCCN(CCOC)C3=O)C2)c1C (centres undefined), the cytotoxicity at 10 µM rises from 4.38% to 6.38%.

First: O=C(O)C1c2nc[nH]c2CCN1Cc1cc(-c2ccccc2)no1 (centres undefined)
Second: O=C(c1ccc2cccnc2n1)N(Cc1ccsc1)CC1CCCO1 (centres undefined)
The cytotoxicity at 10 µM of the first is higher: -11.4% for the first, -15.1% for the second.

First: CCOc1cc2c(cc1CN1CCC3(CCCNC3=O)C1)CCC2 (centres undefined)
Second: O=C1CCCN1CCC1CCN(C2CCCNC2)CC1 (centres undefined)
The cytotoxicity at 10 µM of the first is higher: 14.9% for the first, 2.37% for the second.

Compared with Cc1nnc(N2CCN(C)C3(CCC(=O)N(CCO)CC3)C2)s1 (centres undefined), Cc1cncc(C(=O)N2CCC3(CCCN(c4nncs4)C3)C2)c1 (centres undefined) is lower in cytotoxicity at 10 µM: -9.2% for the first, -99.4% for the second.

Compared with CSCCc1n[nH]c2c1CN(S(=O)(=O)c1c(C)nn(C)c1C)CC2, c1csc(NCc2n[nH]c3c2CCN(CC2CC2)C3)n1 is lower in cytotoxicity at 10 µM: 7.66% for the first, -0.733% for the second.

First: CC(C)Cc1nc(CCn2cncn2)n(-c2ccc3c(c2)OCCO3)n1
Second: COc1ccc(CN2CCCn3cncc3C2)cc1Cn1cncn1
The cytotoxicity at 10 µM of the first is higher: 12.5% for the first, 5.63% for the second.

First: CCOC(=O)CNC(=O)N1CCc2onc(-c3ccc(Cl)cc3)c2C1
Second: Cc1ccc(CN2CCn3c(C(=O)N(C)C)cnc3C2)cc1
The cytotoxicity at 10 µM of the first is higher: -43.4% for the first, -68.9% for the second.

Going from COCC1(CNc2cc(C(C)C)nc(N)n2)CC1 to CC(C)c1nc(C2CCCN2C(=O)c2cnc[nH]2)no1 (centres undefined), the cytotoxicity at 10 µM falls from 29.4% to -6.49%.

Going from OC1(CN2CCN(c3cccc(C(F)(F)F)c3)CC2)CNCCOC1 (centres undefined) to O=C(C1CC(F)(F)C1)N1C[C@@H]2CN(Cc3ccsc3)CCO[C@@H]2C1, the cytotoxicity at 10 µM falls from -5.13% to -93.5%.

Compared with CC(C)COc1cccc(-c2nc3c([nH]2)CCNC3)c1, Cc1nccn1CCCn1cncc1-c1ccc2c(c1)CCCN2C is lower in cytotoxicity at 10 µM: 4.48% for the first, -4.7% for the second.

Compared with CN(CC(=O)N1CC(C)(C)[C@](O)(C2CC2)C1)Cc1ccncc1, CN(Cc1ccco1)C[C@H]1OC[C@@H]2CCN(Cc3cccnc3)C[C@@H]21 is higher in cytotoxicity at 10 µM: -44.1% for the first, -7.9% for the second.

First: CC(C)c1nccn1C1CCCN(C(=O)c2nccnc2N)C1 (centres undefined)
Second: O=C([C@H]1C[C@H]2CN(c3ncc(F)cn3)C[C@@H]1O2)N1CCCC1
The cytotoxicity at 10 µM of the first is higher: 0.0264% for the first, -115% for the second.

Compared with c1cnn(CC2CCCN2Cc2ccc(-n3cccn3)cc2)c1 (centres undefined), CC(C)c1nc(CN2CCCC2CN2CCCC2)cs1 (centres undefined) is higher in cytotoxicity at 10 µM: -4.8% for the first, 6.72% for the second.

Going from CCn1cncc1CN(Cc1ccc(OC)cc1OC)CC1CCCO1 (centres undefined) to c1coc(CN2C[C@@H]3OCCN(CC4CCCO4)[C@@H]3C2)c1 (some centres undefined), the cytotoxicity at 10 µM falls from -18% to -83.1%.

Compared with Cn1cc(CN2CCO[C@@H]3CN(C4CCCC4)C[C@@H]3C2)cn1, c1csc(CN2CCO[C@H]3[C@H](OCC4CCCC4)CC[C@@H]32)n1 is higher in cytotoxicity at 10 µM: -4.8% for the first, 6.09% for the second.

CC(C)=CCN1C[C@@H]2CC[C@H]1CN(C(=O)CCc1nnc(C)[nH]1)C2 showed a cytotoxicity at 10 µM of -6.57%.
